Test results published in ChEMBL document CHEMBL1150355, “Design and evaluation of a novel series of 2,3-oxidosqualene cyclase inhibitors with low systemic exposure, relationship between pharmacokinetic properties and ocular toxicity” (Bioorg Med Chem, 2008).
Values belong to the molecule of their own block, whether it stands above or below them. Activity calls are given as the source filed them. The rule behind the calls is not given here.

How the values were obtained:
Lanosterol synthase = target: T1, Lanosterol synthase (Homo sapiens, UniProt P48449); assay: Inhibition of 2,3-oxidosqualene-lanosterol cyclase
T1 sequence (P48449 whole entry): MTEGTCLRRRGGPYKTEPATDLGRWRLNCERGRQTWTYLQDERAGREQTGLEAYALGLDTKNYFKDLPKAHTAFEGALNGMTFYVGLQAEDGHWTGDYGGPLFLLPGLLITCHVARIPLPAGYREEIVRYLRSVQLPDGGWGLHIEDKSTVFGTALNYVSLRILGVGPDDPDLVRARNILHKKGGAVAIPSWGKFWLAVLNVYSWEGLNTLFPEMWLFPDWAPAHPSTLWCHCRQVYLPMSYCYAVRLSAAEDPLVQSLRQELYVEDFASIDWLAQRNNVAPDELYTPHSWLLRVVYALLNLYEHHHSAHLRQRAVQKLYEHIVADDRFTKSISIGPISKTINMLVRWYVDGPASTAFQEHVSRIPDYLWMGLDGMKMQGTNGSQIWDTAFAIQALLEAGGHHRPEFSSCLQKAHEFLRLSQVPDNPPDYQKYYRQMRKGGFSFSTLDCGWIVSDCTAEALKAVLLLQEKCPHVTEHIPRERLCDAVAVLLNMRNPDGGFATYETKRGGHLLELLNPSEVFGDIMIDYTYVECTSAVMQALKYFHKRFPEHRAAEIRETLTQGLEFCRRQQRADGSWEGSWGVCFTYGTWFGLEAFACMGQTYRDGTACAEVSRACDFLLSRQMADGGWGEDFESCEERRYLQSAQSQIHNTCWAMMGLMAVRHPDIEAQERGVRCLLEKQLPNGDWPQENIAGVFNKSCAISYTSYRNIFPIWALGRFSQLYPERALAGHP
How it was run: (§1)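 HepG2 cells were incubated 24 h with compound in BME with 10% fetal calf serum, then labelled with [14C]mevalonate (7.4 kBq). Lipids were extracted with heptane/isopropanol and separated by TLC. [14C]cholesterol, MES and DES were identified against standards and quantified by phosphorimaging, scoring cholesterol synthesis inhibition together with MES/DES formation.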

[1] = target: T2, Lanosterol synthase (Homo sapiens) (UniProt P48449); assay: Inhibition of 2,3-oxidosqualene-lanosterol cyclase at 200 nM; how it was run: as §1
T2 sequence (whole entry): T1 sequence (P48449 whole entry)

[2] = Metabolic stability in rat liver microsomes assessed as intrinsic clearance […]; type: ADME, Microsome
Rattus norvegicus [3] = assay: Inhibition of neosynthetized cholesterol synthesis in OFA rat liver at 2 mg/kg, po after 3 hrs; type: functional
How it was run: (§2)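 Male OFA rats dosed orally at 2 mg/kg. Sterol synthesis was labelled by ip [14C]mevalonate (370 kBq) for the final hour, giving 3 h or 8 h total exposure. Lens and liver lipids were extracted with isopropanol, separated by TLC, and cholesterol and MES radioactivity quantified by phosphorimaging. Cholesterol inhibition is relative to vehicle-treated rats, and MES as % of BIBB 515-treated rats (100%).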

Rattus norvegicus [4] = assay: Induction of neosynthetized 2,3 mono-epoxysqualene synthesis in OFA rat liver at 2 mg/kg, po after 3 hrs relative to BIBB 515; type: functional; how it was run: as §2
Rattus norvegicus [5] = assay: Inhibition of neosynthetized cholesterol synthesis in OFA rat lens at 2 mg/kg, po after 3 hrs; type: functional; conditions: Lens of camera-type eye; how it was run: as §2
Rattus norvegicus [6] = assay: Induction of neosynthetized 2,3 mono-epoxysqualene synthesis in OFA rat lens at 2 mg/kg, po after 3 hrs relative to BIBB 515; type: functional, Lens of camera-type eye; how it was run: as §2
Rattus norvegicus [7] = assay: Inhibition of neosynthetized cholesterol synthesis in OFA rat liver at 2 mg/kg, po after 8 hrs; type: functional; how it was run: as §2
Rattus norvegicus [8] = assay: Induction of neosynthetized 2,3 mono-epoxysqualene synthesis in OFA rat liver at 2 mg/kg, po after 8 hrs relative to BIBB 515; type: functional; how it was run: as §2
Rattus norvegicus [9] = assay: Inhibition of neosynthetized cholesterol synthesis in OFA rat lens at 2 mg/kg, po after 8 hrs; type: functional; conditions: Lens of camera-type eye; how it was run: as §2
Rattus norvegicus [10] = assay: Induction of neosynthetized 2,3 mono-epoxysqualene synthesis in OFA rat lens at 2 mg/kg, po after 8 hrs relative to BIBB 515; type: functional, Lens of camera-type eye; how it was run: as §2
[11] = AUC (0 to 6 hrs) in OFA rat at 1 mg/kg, iv; type: ADME, organism-based; design: time < 6 hr, dose 1 mg/kg, route intravenous; conditions: plasma
How it was run: (§3)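 OFA rats (n = 10) dosed 1 mg/kg by iv bolus via penis vein in 10% DMA/90% PEG200. Plasma and tissue homogenates in borate buffer 0.1 M pH 11.5 were extracted with ethyl ether and analysed by LC. Plasma AUC was computed over 0–6 h.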

[12] = Biodistribution in OFA rat liver at 1 mg/kg, iv after 2 hrs; type: ADME, organism-based; design: dose 1 mg/kg, route intravenous; conditions: read-out: Drug uptake; how it was run: as §3
[13] = Biodistribution in OFA rat liver at 1 mg/kg, iv after 6 hrs; type: ADME, organism-based; design: dose 1 mg/kg, route intravenous; conditions: read-out: Drug uptake; how it was run: as §3
[14] = Biodistribution in OFA rat eyes at 1 mg/kg, iv after 2 hrs; type: ADME, organism-based; design: dose 1 mg/kg, route intravenous; conditions: eye, read-out: Drug uptake; how it was run: as §3
[15] = Biodistribution in OFA rat eyes at 1 mg/kg, iv after 6 hrs; type: ADME, organism-based; design: dose 1 mg/kg, route intravenous; conditions: eye, read-out: Drug uptake; how it was run: as §3
Rattus norvegicus [16] = assay: Ocular toxicity in Sprague-Dawley rat assessed as opacification of anterior lens at 30 mg/kg, po administered once daily for 21 days; type: organism-based, Lens of camera-type eye; design: dose 30 mg/kg, route oral; conditions: in vivo, 504 h
How it was run: (§4)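 Sprague–Dawley rats (male and female, n = 3) were dosed orally once daily for 21 days. Anterior lens opacification was scored from 0 to 6 (4 marked, 5 very marked, 6 severe), with histological examination of the eye.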

Rattus norvegicus [17] = assay: Inhibition of 2,3-oxidosqualene-lanosterol cyclase in male Sprague-Dawley rat assessed as 2,3 mono-epoxysqualene appearance in liver at 2 mg/kg, po administered once daily for 21 days; type: functional, organism-based; design: dose 2 mg/kg
How it was run: (§5)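 Sprague–Dawley rats (3 per sex) were dosed orally once daily for 21 days. On day 21, 3 h after the last dose, rats were sacrificed and hepatic lipids extracted and separated by TLC. MES was visualised with 5% phosphomolybdic acid in isopropanol, and MES mass quantified by densitometry.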

Rattus norvegicus [18] = assay: Inhibition of 2,3-oxidosqualene-lanosterol cyclase in female Sprague-Dawley rat assessed as 2,3 mono-epoxysqualene appearance in liver at 2 mg/kg, po administered once daily for 21 days; type: functional, organism-based; design: dose 2 mg/kg; how it was run: as §5
Rattus norvegicus [19] = assay: Inhibition of 2,3-oxidosqualene-lanosterol cyclase in male Sprague-Dawley rat assessed as 2,3 mono-epoxysqualene appearance in liver at 10 mg/kg, po administered once daily for 21 days; type: functional, organism-based; design: dose 10 mg/kg; how it was run: as §5
Rattus norvegicus [20] = assay: Inhibition of 2,3-oxidosqualene-lanosterol cyclase in female Sprague-Dawley rat assessed as 2,3 mono-epoxysqualene appearance in liver at 10 mg/kg, po administered once daily for 21 days; type: functional, organism-based; design: dose 10 mg/kg; how it was run: as §5
Rattus norvegicus [21] = assay: Inhibition of 2,3-oxidosqualene-lanosterol cyclase in male Sprague-Dawley rat assessed as 2,3 mono-epoxysqualene appearance in liver at 30 mg/kg, po administered once daily for 21 days; type: functional, organism-based; design: dose 30 mg/kg; how it was run: as §5
Rattus norvegicus [22] = assay: Inhibition of 2,3-oxidosqualene-lanosterol cyclase in female Sprague-Dawley rat assessed as 2,3 mono-epoxysqualene appearance in liver at 30 mg/kg, po administered once daily for 21 days; type: functional, organism-based; design: dose 30 mg/kg; how it was run: as §5
Rattus norvegicus [23] = assay: Ocular toxicity in Sprague-Dawley rat assessed as opacification of anterior lens at 2 mg/kg, po administered once daily for 21 days; type: organism-based, Lens of camera-type eye; design: dose 2 mg/kg, route oral; conditions: in vivo, 504 h; how it was run: as §4

- IC50 (Lanosterol synthase): 40 nM
Compound: CN(C)Cc1ccc(CN2CCN(C(=O)c3ccc(Cl)cc3)CC2)cc1

- EC50 (Lanosterol synthase): 100 nM
Compound: N#Cc1ccc(S(=O)(=O)NCCc2ccc(C(O)c3cccnc3)cc2)cc1 (racemic)

- Activity [1]: inactive
Compound: Cn1cc(-c2ccc(CN3CCN(C(=O)c4ccc(Cl)cc4)CC3)cc2)cn1

- IC50 (Lanosterol synthase): 6 nM
- CLint scaled [2]: 5.4 mL/min/g
- AUC(0-t) at 6 h [11]: 97 ng·h/mL
- concentration at 2 h [12]: 6600 ng/g
- concentration at 6 h [13]: 3270 ng/g
- concentration at 2 h [14]: 278 ng/g
- concentration at 6 h [15]: 123 ng/g
Compound: CN1CCN(c2ccc(CN3CCN(S(=O)(=O)c4ccc(Cl)cc4)CC3)cc2)CC1
- inhibition in vivo at 2 mg/kg (Rattus norvegicus [3]): 75%
- Activity (Rattus norvegicus [4]): 111%
- inhibition in vivo at 2 mg/kg (Rattus norvegicus [5]): 67%
- Activity (Rattus norvegicus [6]): 162%
- inhibition in vivo at 2 mg/kg (Rattus norvegicus [7]): 62%
- Activity (Rattus norvegicus [8]): 232%
- inhibition in vivo at 2 mg/kg (Rattus norvegicus [9]): 67%
- Activity (Rattus norvegicus [10]): 29%
- Activity (Rattus norvegicus [16]): Toxic
- Activity (Rattus norvegicus [17]): Toxic
- Activity (Rattus norvegicus [18]): Toxic
- Activity (Rattus norvegicus [19]): Toxic
- Activity (Rattus norvegicus [20]): Toxic
- Activity (Rattus norvegicus [21]): Toxic
- Activity (Rattus norvegicus [22]): Toxic

- IC50 (Lanosterol synthase): 2510 nM
Compound: COc1ccc(C(=O)N2CCN(Cc3ccc(-c4ccncc4)cc3)CC2)cc1

- Activity [1]: inactive
Compound: O=C(c1ccc(Cl)cc1)N1CCN(Cc2ccc(-n3cccn3)cc2)CC1

- IC50 (Lanosterol synthase): 32 nM
- CLint scaled [2]: 2.5 mL/min/g
Compound: CN(C)Cc1ccc(CN2CCN(S(=O)(=O)c3ccc(Cl)cc3)CC2)cc1
- inhibition in vivo at 2 mg/kg (Rattus norvegicus [3]): 74%
- Activity (Rattus norvegicus [4]): 55%

- Activity [1]: inactive
Compound: CN(C)Cc1cccc(-c2ccc(CCNS(=O)(=O)c3ccc(C#N)cc3)cc2)c1

- IC50 (Lanosterol synthase): 32 nM
- CLint scaled [2]: 0.2 mL/min/g
- AUC(0-t) at 6 h [11]: 534 ng·h/mL
- concentration at 2 h [12]: 2010 ng/g
- concentration at 6 h [13]: 660 ng/g
- concentration at 2 h [14]: 65 ng/g
- concentration at 6 h [15]: < 10 ng/g
Compound: O=C(c1ccc(Cl)cc1)N1CCN(Cc2ccc(-n3ccnc3)cc2)CC1
- inhibition in vivo at 2 mg/kg (Rattus norvegicus [3]): 85%
- Activity (Rattus norvegicus [4]): 156%
- inhibition in vivo at 2 mg/kg (Rattus norvegicus [5]): 76%
- Activity (Rattus norvegicus [6]): 104%
- inhibition in vivo at 2 mg/kg (Rattus norvegicus [7]): 20%
- Activity (Rattus norvegicus [8]): 85%
- inhibition in vivo at 2 mg/kg (Rattus norvegicus [9]): 0%
- Activity (Rattus norvegicus [10]): 51%
- Activity (Rattus norvegicus [16]): Toxic
- Activity (Rattus norvegicus [23]): Non-toxic
- Activity (Rattus norvegicus [17]): Non-toxic
- Activity (Rattus norvegicus [18]): Toxic
- Activity (Rattus norvegicus [19]): Toxic
- Activity (Rattus norvegicus [20]): Toxic
- Activity (Rattus norvegicus [21]): Toxic
- Activity (Rattus norvegicus [22]): Toxic

- IC50 (Lanosterol synthase): 500 nM
Compound: O=S(=O)(c1ccc(Cl)cc1)N1CCN(Cc2cccc(-c3ccncc3)c2)CC1
